Test: Inhibitory activity against MCP-1 induced Calcium flux in […]
Type: functional, cell-based
Conditions: Homo sapiens, THP-1
Outline: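 THP-1 cells loaded 30 min with 4 µM Fluo-3 AM at 2 million cells/mL (RPMI, 20 mM HEPES, 0.1% BSA, 5 mM probenecid). Washed into HEPES saline with 1.25 mM CaCl2, 2.5 mM probenecid and 0.1% BSA. Plated at 150,000 cells/well, preincubated 20 min with compound, then stimulated with 10^-7 M hMCP-1. FLIPR fluorescence recorded from 10 s before to 2 min after; maximal signal used.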

Structure (SMILES) | IC50
CCC(c1ccc(Br)c(Br)c1)n1c(C(=O)OC)cnc1S (stereo not given) | 251 nM
COC(=O)c1cnc(S)n1C(C)c1ccc(Cl)c(Cl)c1 (stereo not given) | 251 nM
CCC(c1ccc(Cl)cc1)n1c(C(=O)OC)cnc1S (stereo not given) | > 10000 nM
CCC(c1ccc(Cl)c(Cl)c1)n1c(S)nc(C)c1C(=O)NC (stereo not given) | > 10000 nM
CCC(c1ccc(F)c(F)c1)n1c(C(N)=O)cnc1S (stereo not given) | 501 nM
CCC(c1ccc(Cl)c(Cl)c1)n1c(C(=O)NC)cnc1S (stereo not given) | 316 nM
CCC(c1ccc(C(F)(F)F)c(F)c1)n1c(C(=O)OC)cnc1S (stereo not given) | 2000 nM
CCC(c1ccc(Cl)c(Cl)c1)n1c(S)nc(C(N)=O)c1C#N (stereo not given) | 126 nM
CCC(c1ccc(Cl)c(Cl)c1)n1c(S)nc(C)c1C(=O)OC (stereo not given) | 251 nM
CCC(c1ccc(F)c(F)c1)n1c(C(=O)NCC(C)C)cnc1S (stereo not given) | > 10000 nM
CCC(c1ccc(F)c(F)c1)n1c(S)nc(C(=O)OC)c1C(=O)OC (stereo not given) | 10 nM
CC[C@H](c1ccc(F)c(F)c1)n1c(S)nc(C(=O)OC)c1C(=O)OC | 2000 nM
COCC(c1ccc(Cl)c(Cl)c1)n1c(C(=O)OC)cnc1S (stereo not given) | 316 nM
CCC(c1ccc(F)c(C(F)(F)F)c1)n1c(C(=O)OC)cnc1S (stereo not given) | 1000 nM
COC(=O)c1cnc(S)n1C(c1ccc(Cl)c(Cl)c1)C1CC1 (stereo not given) | 2000 nM
CCC(c1ccc(Cl)c(Cl)c1)n1c(CO)cnc1S (stereo not given) | > 10000 nM
CCC(c1ccc(Cl)c(Cl)c1)n1c(S)nc(C(=O)OC)c1C#N (stereo not given) | 39.8 nM
COC(=O)c1cnc(S)n1C(C)(C)c1ccc(Cl)c(Cl)c1 | > 10000 nM
CCC(c1ccc(Cl)c(Cl)c1)n1c(C(=O)O)cnc1S (stereo not given) | > 10000 nM
CCC(c1ccc(F)c(F)c1)n1c(C(=O)N2CCCC2)cnc1S (stereo not given) | > 10000 nM
CCC(c1ccc(Cl)c(Cl)c1)n1c(S)nc(C(=O)OC)c1C(=O)OC (stereo not given) | 10 nM
CCC(c1ccc(Cl)c(Cl)c1)n1c(C#N)cnc1S (stereo not given) | 631 nM
CC[C@@H](c1ccc(Cl)c(Cl)c1)n1c(C(N)=O)cnc1S | 39.8 nM
CCC(c1ccc(Cl)c(Cl)c1)n1c(C(=O)OC)cnc1S (stereo not given) | 200 nM
CCC(c1ccc(Cl)c(Cl)c1)n1c(S)nc(C(=O)O)c1C(=O)OC (stereo not given) | > 10000 nM
CCCCNC(=O)c1cnc(S)n1C(CC)c1ccc(F)c(F)c1 (stereo not given) | > 10000 nM
COC(=O)c1cnc(S)n1C(c1ccc(Cl)c(Cl)c1)c1cccs1 (stereo not given) | > 10000 nM
CCC(c1cc(F)cc(F)c1)n1c(C(=O)OC)cnc1S (stereo not given) | > 10000 nM

Structure (SMILES) | IC50
COC(=O)c1cnc(S)n1C(c1ccc(Cl)c(Cl)c1)c1ccc(Cl)c(Cl)c1 | > 10000 nM
CCC(c1cccc(Cl)c1)n1c(C(=O)OC)cnc1S (stereo not given) | > 10000 nM
CC[C@H](c1ccc(Cl)c(Cl)c1)n1c(C(=O)OC)cnc1S | 1580 nM
CCC(c1ccc(F)c(F)c1)n1c(C(=O)N2CCOCC2)cnc1S (stereo not given) | > 10000 nM
CCC(c1ccc(OC)c(OC)c1)n1c(C(=O)OC)cnc1S (stereo not given) | > 10000 nM
CC[C@H](c1ccc(Cl)c(Cl)c1)n1c(C(N)=O)cnc1S | 10000 nM
CCOC(=O)c1cnc(S)n1C(CC)c1ccc(F)c(F)c1 (stereo not given) | 316 nM
CC[C@@H](c1ccc(F)c(F)c1)n1c(S)nc(C(=O)OC)c1C(=O)OC | 7.94 nM
CC[C@@H](c1ccc(Cl)c(Cl)c1)n1c(S)nc(C(=O)OC)c1C(=O)OC | 7.94 nM
CCC(c1ccc(C)c(C)c1)n1c(C(=O)OC)cnc1S (stereo not given) | > 10000 nM
CC[C@@H](c1ccc(Cl)c(Cl)c1)n1c(C(=O)OC)cnc1S | 126 nM
CCC(c1ccc(Cl)c(Cl)c1)n1c(C(=O)OC(C)C)cnc1S (stereo not given) | 316 nM
CCC(c1ccc(Cl)c(Cl)c1)n1c(S)nc(C(N)=O)c1C(N)=O (stereo not given) | 63.1 nM
CCC(c1ccc(F)c(F)c1)n1c(C(=O)OC)cnc1S (stereo not given) | 1260 nM
CCC(c1ccc(F)c(F)c1)n1c(C(=O)NC)cnc1S (stereo not given) | 2000 nM
CCC(c1cccc(Oc2ccccc2)c1)n1c(C(=O)OC)cnc1S (stereo not given) | > 10000 nM
CCC(c1ccc(C(F)(F)F)cc1)n1c(C(=O)OC)cnc1S (stereo not given) | > 10000 nM
COC(=O)c1cnc(S)n1C(c1ccc(Cl)c(Cl)c1)C1CCCCC1 (stereo not given) | 10000 nM
CCC(c1ccc(Cl)c(Cl)c1)n1c(C(N)=O)cnc1S (stereo not given) | 50.1 nM
CCC(c1ccc(F)c(F)c1)n1c(C(=O)N2CCCCC2)cnc1S (stereo not given) | > 10000 nM
CCC(c1ccc(F)c(C(F)(F)F)c1)n1c(S)nc(C(=O)OC)c1C(=O)OC (stereo not given) | 100 nM
CCC(c1ccccc1)n1c(C(=O)OC)cnc1S (stereo not given) | > 10000 nM
CCC(c1ccc(C(F)(F)F)c(F)c1)n1c(S)nc(C(=O)OC)c1C(=O)OC (stereo not given) | 20 nM
CCC(c1ccccc1Cl)n1c(C(=O)OC)cnc1S (stereo not given) | > 10000 nM
CCC(c1cc(Cl)cc(Cl)c1)n1c(C(=O)OC)cnc1S (stereo not given) | > 10000 nM
CCC(c1ccc(Cl)c(Cl)c1)n1c(S)nc(C(=O)NC)c1C(=O)NC (stereo not given) | 398 nM
CCCC(c1ccc(Cl)c(Cl)c1)n1c(C(=O)OC)cnc1S (stereo not given) | 158 nM

Reference: ChEMBL document CHEMBL1144259, “2-Mercaptoimidazoles, a new class of potent CCR2 antagonists” (Bioorg Med Chem Lett, 2005)
